# Measurements published in ChEMBL document CHEMBL3272177, “Hypolipidemic alkoxybenzoic acids” (1976).
# Tests used:
# Parameters in all cases: scale not given: the % may be the effect or the level left
# Rattus norvegicus [1] = species on record: Rattus norvegicus; experiment: Reduction in triglyceride level in CFE rat […] in serum at 0.05% of diet treated through diet for 6 days relative to control; type: functional
# Summary of the method: (§1)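 Compound dissolved in methanol-chloroform (1:3 v/v), mixed into ground rat chow at 0.1, 0.05 or 0.025% (w/w), and solvent evaporated; controls received solvent-treated chow. Rats fed ad libitum with water for 6 days, then killed fed and bled. Serum sterols and triglycerides measured by autoanalyzer. Values given as percent of control, mean ± SE; significance by Student's t test.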
# Rattus norvegicus [2] = species on record: Rattus norvegicus; experiment: Reduction in triglyceride level in CFE rat […] at 0.025% of diet treated through diet for 6 days relative to control; type: functional, Serum; summary of the method: as §1
# Rattus norvegicus [3] = species on record: Rattus norvegicus; experiment: Reduction in sterol level in CFE rat […] at 0.025% of diet treated through diet for 6 days relative to control; type: functional, Serum; summary of the method: as §1
# Rattus norvegicus [4] = species on record: Rattus norvegicus; experiment: Reduction in sterol level in CFE rat […] in serum at 0.1% of diet treated through diet for 6 days relative to control; type: functional; summary of the method: as §1
# Rattus norvegicus [5] = species on record: Rattus norvegicus; experiment: Reduction in sterol level in CFE rat […] in serum at 0.05% of diet treated through diet for 6 days relative to control; type: functional; summary of the method: as §1
# Rattus norvegicus [6] = species on record: Rattus norvegicus; experiment: Reduction in triglyceride level in CFE rat […] in serum at 0.1% of diet treated through diet for 6 days relative to control; type: functional; summary of the method: as §1
SMILES,Activity (Rattus norvegicus [1]),Activity (Rattus norvegicus [2]),Activity (Rattus norvegicus [3]),Activity (Rattus norvegicus [4]),Activity (Rattus norvegicus [5]),Activity (Rattus norvegicus [6])
COC(=O)c1ccc(OCC(=O)C23CC4CC(CC(C4)C2)C3)cc1,82%,88%,97%,89%,96%,100%
CCCCCCCCCCCCCCC(C)Oc1ccc(C(=O)O)cc1 (centres undefined),72%,92%,90%,84%,85%,70%
CCCCCCCCCCCCCCC(C)(CC)Oc1ccc(C(=O)O)cc1 (centres undefined),,94%,100%,102%,,94%
CCCCS(=O)(=O)CCCCCCCCCCCOc1ccc(C(=O)O)cc1,69%,81%,91%,94%,95%,57%
CCCCCCCCCCCCCCCCOc1ccc(C(=O)O)cc1,62%,58%,89%,74%,83%,46%
CCCCCCCCCCC/C=C/CCCOc1ccc(C(=O)OC)cc1,57%,72%,68%,75%,73%,68%
CCCCCCCCCCCC(S)CCOc1ccc(C(=O)O)cc1 (centres undefined),53%,76%,94%,83%,89%,47%
O=C(O)c1ccc(OCCCCCCCCCCCS)cc1,47%,61%,44%,80%,74%,44%
CCCCCCCCCCCC(CCOc1ccc(C(=O)O)cc1)N=[N+]=[N-] (centres undefined),60%,98%,105%,76%,89%,55%
COC(=O)c1ccc(OCCCCCCCCCCCSC(C)=O)cc1,88%,66%,106%,113%,98%,63%
CCSCCCCCCCCCCCOc1ccc(C(=O)OC)cc1,74%,71%,110%,100%,100%,65%
O=C(O)c1ccc(OCCCCCCCCCCCCCCCOc2ccc(C(=O)O)cc2)cc1,77%,64%,97%,94%,103%,51%
CCCCCCCCCCCC(CCOc1ccc(C(=O)O)cc1)SCC (centres undefined),74%,68%,95%,83%,93%,44%
COCCCCCCCCCCCOc1ccc(C(=O)OC)cc1,69%,77%,93%,104%,96%,36%
CCCCCCCCCCCC(CCOc1ccc(C(=O)OC)cc1)OS(=O)(=O)c1ccc(C)cc1 (centres undefined),91%,91%,102%,98%,103%,86%
CCCCCCCCC/C=C/CCCOc1ccc(C(=O)O)cc1,89%,89%,87%,77%,73%,87%
CCCCCCCCCCCC1OC1CCCOc1ccc(C(=O)OC)cc1 (centres undefined),64%,74%,103%,84%,89%,65%
CCCCCCCCCCCC(O)C(O)CCCOc1ccc(C(=O)O)cc1 (centres undefined),60%,,,83%,86%,55%
